The values that follow come from ChEMBL document CHEMBL4346698, “Discovery and optimization of thienopyridine derivatives as novel urea transporter inhibitors” (Eur J Med Chem, 2019).

Each structure is given as a SMILES string. pIC50: −log10 of the molar value. The source made the active and inactive calls. No cut-off for these calls is given here. Some results are limits rather than exact numbers.

The target in the first experiment is T1, Urea transporter 1 (Homo sapiens, UniProt Q13336).
T1 sequence (Q13336 whole entry): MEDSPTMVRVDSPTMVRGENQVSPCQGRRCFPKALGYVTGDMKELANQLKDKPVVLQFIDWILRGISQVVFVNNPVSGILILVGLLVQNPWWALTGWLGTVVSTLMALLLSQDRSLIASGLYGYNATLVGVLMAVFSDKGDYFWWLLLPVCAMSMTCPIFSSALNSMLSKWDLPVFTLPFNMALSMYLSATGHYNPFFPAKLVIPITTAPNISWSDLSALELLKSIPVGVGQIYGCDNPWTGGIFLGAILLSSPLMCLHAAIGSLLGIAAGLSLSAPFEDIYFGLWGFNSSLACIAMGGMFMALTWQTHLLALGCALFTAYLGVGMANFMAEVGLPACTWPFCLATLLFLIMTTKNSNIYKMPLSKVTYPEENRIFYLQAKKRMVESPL
Description: Inhibition of urea transporter B in human erythrocytes incubated for 6 mins by spectrophotometric analysis based erythrocyte lysis assay. Format: cell-based.
For `CC(=O)c1sc2nc3ccc(C)cc3cc2c1N`, the pIC50 is 5.76.

In a further experiment the test system is Rattus norvegicus. Description: Diuretic activity in Sprague-Dawley rat assessed as increase in urine output at 100 mg/kg, sc measured after 10 hrs. Format: functional, organism-based. In short, it runs like this: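 SD rats housed in metabolic cages received a subcutaneous injection of 100 mg/kg in 40% 2-hydroxypropyl-β-cyclodextrin, with the vehicle alone as control. Urine output was collected for 10 h after dosing. n=5, mean + SD.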
Turning to `COC(=O)c1sc2nc(C)c(N)cc2c1N`, the outcome was Active.

Another experiment deals with T2, Urea transporter 1 (Rattus norvegicus, UniProt P97689).
T2 sequence (P97689 whole entry): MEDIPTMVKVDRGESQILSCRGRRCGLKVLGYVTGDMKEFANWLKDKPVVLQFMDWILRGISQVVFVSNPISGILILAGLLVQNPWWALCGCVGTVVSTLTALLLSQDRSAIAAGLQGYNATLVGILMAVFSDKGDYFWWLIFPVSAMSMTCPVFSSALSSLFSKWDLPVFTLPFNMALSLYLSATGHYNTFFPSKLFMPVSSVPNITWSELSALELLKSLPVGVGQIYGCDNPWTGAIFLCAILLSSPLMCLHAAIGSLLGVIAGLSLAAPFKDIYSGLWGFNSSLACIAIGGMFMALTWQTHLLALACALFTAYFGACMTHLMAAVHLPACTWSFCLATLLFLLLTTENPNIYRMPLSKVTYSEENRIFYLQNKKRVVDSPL
Description: Inhibition of urea transporter B in Sprague-Dawley rat erythrocytes incubated for 6 mins by spectrophotometric analysis based erythrocyte lysis assay. Format: cell-based. The method in brief:
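Blood came from 8-week-old male SD rats. Erythrocytes were held at 2% hematocrit in hyperosmolar PBS with 1.25 M urea and 5 mM glucose for 2 h at ambient temperature. Compound in DMSO was added for 6 min, then the cells were diluted 1:10 into isotonic PBS. Lysis was read as A710 within 5 min and normalised to same-plate no-lysis (isotonic PBS) and full-lysis (water) controls.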
For the molecule `COC(=O)c1sc2nc(C)c(Br)cc2c1N`, the pIC50 was 5.07.

For the molecule `COC(=O)c1sc2nc(C)cc(C)c2c1N`, the negative logarithm of the IC50 (pIC50) was 5.60.

The molecule `COC(=O)c1sc2nc3ccc(Br)cc3cc2c1N` had a pIC50 of 6.57.

As to `COC(=O)c1sc2nc(C)c(C(=O)N3CCOCC3)cc2c1N`, the pIC50 was below 5.00.

`COc1ccc2nc3sc(C(=O)O)c(N)c3cc2c1` had a negative logarithm of the IC50 (pIC50) below 5.00.

`COc1ccc2nc3sc(S(=O)(=O)N(C)C)c(N)c3cc2c1` had a negative logarithm of the IC50 (pIC50) below 5.00.

Regarding `CCNC(=O)c1cc2c(N)c(C(=O)OC)sc2nc1C`, the negative logarithm of the IC50 (pIC50) was below 5.00.

The molecule `COc1ccc2nc3sc(C(=O)N4CCOCC4)c(N)c3cc2c1` had a pIC50 below 5.00.

`CNC(=O)c1cc2c(N)c(C(=O)OC)sc2nc1C` gave a pIC50 below 5.00.

Regarding `COC(=O)c1sc2nc(C)c(OC)cc2c1N`, the pIC50 is 5.26.

On to `COC(=O)c1sc2nc(-c3ccccc3)ccc2c1N`, for which the pIC50 was 5.47.

`COC(=O)c1sc2nc(C)c(NC(C)=O)cc2c1N` showed a pIC50 of 5.46.

`CC(=O)c1sc2nc3ccc(C)cc3cc2c1N` showed a pIC50 of 5.45.

`COC(=O)CNC(=O)c1sc2nc3ccc(OC)cc3cc2c1N` gave a negative logarithm of the IC50 (pIC50) below 5.00.

Take `COC(=O)c1sc2nc(C)c(-c3ccccc3)cc2c1N`: the pIC50 is 5.48.

`COC(=O)c1sc2nc3ccc(C)cc3cc2c1N` showed a negative-log IC50 (pIC50) of 6.64.

The molecule `CCOC(=O)c1cnc2sc(C(=O)OC)c(N)c2c1` showed a pIC50 below 5.00.

`COC(=O)c1sc2nc3c(C)cc(C)cc3cc2c1N`: the pIC50 was 6.21.

`COC(=O)c1sc2nc3ccc(F)cc3cc2c1N` gave a negative logarithm of the IC50 (pIC50) of 6.80.

In the case of `COC(=O)c1sc2nc3ccccc3cc2c1N`, the negative-log IC50 (pIC50) is 6.66.

`COC(=O)c1sc2nc(C(=O)N3CCOCC3)ccc2c1N`: the negative-log IC50 (pIC50) is below 5.00.

`COC(=O)c1sc2nc(C)c(N(C)C)cc2c1N` gave a pIC50 of 5.43.

Take `COC(=O)c1sc2nc(C)c(C(C)=O)cc2c1N`: the pIC50 was 6.04.

In turn, `CCc1cc2c(N)c(C(=O)OC)sc2nc1C` gave a negative-log IC50 (pIC50) of 6.15.

The molecule `COC(=O)c1sc2nc(C)c(NS(C)(=O)=O)cc2c1N` showed a negative-log IC50 (pIC50) of 5.19.

Turning to `CNC(=O)c1sc2nc3ccc(OC)cc3cc2c1N`, the negative logarithm of the IC50 (pIC50) was below 5.00.

With `COc1ccc2nc3sc(C(C)=O)c(N)c3cc2c1`, the negative-log IC50 (pIC50) is 5.79.

`COC(=O)c1sc2nc(C)c([N+](=O)[O-])cc2c1N` had a negative logarithm of the IC50 (pIC50) below 5.00.

Molecule `COc1ccc2nc3sc(C(N)=O)c(N)c3cc2c1` had a negative logarithm of the IC50 (pIC50) below 5.00.

`COC(=O)c1sc2nc3ccc(OC)cc3cc2c1N` had a pIC50 of 6.66.

For the molecule `COC(=O)c1sc2nc(C)c(N)cc2c1N`, the negative-log IC50 (pIC50) is 6.27.

In turn, `COC(=O)CC(=O)c1sc2nc3ccc(OC)cc3cc2c1N` had a pIC50 below 5.00.

With `CCOC(=O)c1sc2nc3ccc(OC)cc3cc2c1N`, the pIC50 was below 5.00.

As to `COC(=O)c1sc2nc(C)ccc2c1N`, the negative-log IC50 (pIC50) is 5.89.

`COC(=O)c1sc2nc(C)cc(C(F)(F)F)c2c1N` had a negative logarithm of the IC50 (pIC50) of 5.21.

The molecule `COC(=O)c1sc2nc(C)c(F)cc2c1N` had a pIC50 below 5.00.
